Measurements published in ChEMBL document CHEMBL4400560, “Discovery and optimization of novel piperazines as potent inhibitors of fatty acid synthase (FASN)” (Bioorg Med Chem Lett, 2019).
Converted amounts (≈) assume the structure as drawn.

How the values were obtained:
[1] = Stability in mouse liver microsomes assessed as compound remaining after 30 mins; assay type: ADME, Microsome; details: read-out: Stability
Method in brief: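 Mouse liver microsomes, 30-min incubation. Result expressed as percent of parent remaining.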

Fatty acid synthase [2] = molecular target: T1, Fatty acid synthase (Homo sapiens, UniProt P49327); assay: Inhibition of full length recombinant human FASN using acetyl-CoA/malonyl-CoA as substrate preincubated for 60 mins followed by substrate addition and measured after 90 mins in presence of NADPH
Method in brief: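 Full-length recombinant human FASN. CoA released is detected as a fluorescent conjugate with the coumarin maleimide CPM. IC50 is the mean of at least two separate runs.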

Fatty acid synthase [3] = molecular target: T1, Fatty acid synthase; assay: Inhibition of FASN in human BT474 cells preincubated for 1 hr followed by [14C]-acetate addition and measured after 4 hrs by scintillation counting assay; assay type: cell-based
Method in brief: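 BT474 breast cancer cells given 14C-acetate, which cellular FASN incorporates via acetyl-CoA into newly made radiolabeled palmitate. IC50 for blocking this incorporation is the mean of at least two separate runs.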

[4] = Kinetic solubility of compound at pH 7.4; assay type: physicochemical; details: buffer, read-out: Kinetic_solubility
Method in brief: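 Kinetic solubility measured at pH 7.4.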

PC-3 = assay: Antiproliferative activity against human PC3 cells after 96 hrs by MTT assay; assay type: functional, cell-based; details: PC-3, 96 h
Method in brief: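 PC3 prostate cancer cells grown in medium with 10% lipid-reduced serum, a condition in which growth depends on de novo lipogenesis, in the presence of inhibitor. Antiproliferative IC50 reported as the mean of at least two separate runs.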

[5] = Stability in mouse hepatocytes after 1 hr; assay type: ADME, cell-based, Hepatocyte; details: read-out: Stability
[6] = Stability in mouse liver S9 fraction after 1 hr; assay type: ADME, subcellular; details: read-out: Stability
[7] = AUC in mouse at mg/kg, po; assay type: ADME, organism-based; parameters: concentration or dose not given beside the values; details: in vivo
Method in brief: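 Mouse oral PK study at 5 mg/kg p.o., with plasma exposure taken as AUC0-8h.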

[8] = Toxicity in Balb/c nude mouse at 5 mg/kg, po administered as single dose; assay type: organism-based; details: in vivo
Method in brief: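 Female Balb/c nude mice observed for acute toxicity after a single oral 5 mg/kg dose.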

MV4-11 [9] = assay: Antiproliferative activity against human MV4-11 cells after 96 hrs by CellTiter-Glo reagent-based assay; assay type: functional, cell-based; details: MV4-11, 96 h
Method in brief: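 Antiproliferative activity measured in MV-411 cells. IC50 reported as the mean of at least two separate assay runs.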

[10] = Tmax in Balb/c nude mouse at 5 mg/kg, po; assay type: ADME, organism-based; details: in vivo
Method in brief: (§1)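 Female Balb/c nude mice (n=6) dosed orally at 5 mg/kg in PEG400/ethanol (9:1). Exposure measured over 8 h, giving Tmax, Cmax, AUC0-8h and %F.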

[11] = Cmax in Balb/c nude mouse at 5 mg/kg, po; assay type: ADME, organism-based; parameters: dose 5 mg/kg, route oral; details: in vivo; method in brief: as §1
[12] = AUC (0 to 8 hrs) in Balb/c nude mouse at 5 mg/kg, po; assay type: ADME, organism-based; parameters: time < 8 hr, dose 5 mg/kg, route oral; details: in vivo; method in brief: as §1
[13] = Oral bioavailability in Balb/c nude mouse at 5 mg/kg; assay type: ADME, organism-based; details: in vivo; method in brief: as §1
[14] = Tmax in Sprague-Dawley rat at 5 mg/kg, po; assay type: ADME, organism-based; details: in vivo
Method in brief: (§2)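 Male Sprague-Dawley rats (n=3) given a single oral 5 mg/kg dose in PEG400/ethanol (9:1). Plasma followed over 24 h to give Tmax, Cmax, AUC0-24h and oral bioavailability (%F).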

[15] = Cmax in Sprague-Dawley rat at 5 mg/kg, po; assay type: ADME, organism-based; parameters: dose 5 mg/kg, route oral; details: in vivo; method in brief: as §2
[16] = AUC (0 to 24 hrs) in Sprague-Dawley rat at 5 mg/kg, po; assay type: ADME, organism-based; parameters: dose 5 mg/kg, time < 24 hr, route oral; details: in vivo; method in brief: as §2
[17] = Oral bioavailability in Sprague-Dawley rat at 5 mg/kg; assay type: ADME, organism-based; details: in vivo; method in brief: as §2
Mus musculus = assay: In vivo inhibition of FASN in Harlan nude mouse xenografted with human MV411 cells assessed as increase in malonyl-CoA levels in tumors administered orally twice daily for 16 days and measured 4 hrs post last dose by LC-MS analysis; assay type: functional, organism-based
Method in brief: (§3)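 Mice carrying subcutaneous MV-411 xenografts were randomized at […] tumor size into four groups (n=4). Groups received vehicle (PEG400/ethanol 9:1 v/v) or 5, 25 or 50 mg/kg twice daily. Tumors were taken 4 h after the last dose for malonyl-CoA measurement by LC-MS (one-way ANOVA vs vehicle). Tumor growth inhibition was assessed vs vehicle after 16 days.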

MV4-11 [18] = assay: Antitumor activity against human MV4-11 cells xenografted in Harlan nude mouse assessed as tumor growth inhibition at 25 mg/kg, po administered twice daily for 16 days and measured 4 hrs post last dose; assay type: functional; details: MV4-11, po, read-out: TGI; method in brief: as §3
MV4-11 [19] = assay: Antitumor activity against human MV4-11 cells xenografted in Harlan nude mouse assessed as tumor growth inhibition at 50 mg/kg, po administered twice daily for 16 days and measured 4 hrs post last dose; assay type: functional; details: MV4-11, po, read-out: TGI; method in brief: as §3
[20] = Inhibition of ketoreductase (unknown origin); parameters: species or system Homo sapiens
[21] = Inhibition of enoyl reductase (unknown origin); parameters: species or system Homo sapiens
[22] = Inhibition of dehydratase (unknown origin); parameters: species or system Homo sapiens
[23] = Inhibition of thioesterase (unknown origin); parameters: species or system Homo sapiens

T1 sequence (P49327 whole entry): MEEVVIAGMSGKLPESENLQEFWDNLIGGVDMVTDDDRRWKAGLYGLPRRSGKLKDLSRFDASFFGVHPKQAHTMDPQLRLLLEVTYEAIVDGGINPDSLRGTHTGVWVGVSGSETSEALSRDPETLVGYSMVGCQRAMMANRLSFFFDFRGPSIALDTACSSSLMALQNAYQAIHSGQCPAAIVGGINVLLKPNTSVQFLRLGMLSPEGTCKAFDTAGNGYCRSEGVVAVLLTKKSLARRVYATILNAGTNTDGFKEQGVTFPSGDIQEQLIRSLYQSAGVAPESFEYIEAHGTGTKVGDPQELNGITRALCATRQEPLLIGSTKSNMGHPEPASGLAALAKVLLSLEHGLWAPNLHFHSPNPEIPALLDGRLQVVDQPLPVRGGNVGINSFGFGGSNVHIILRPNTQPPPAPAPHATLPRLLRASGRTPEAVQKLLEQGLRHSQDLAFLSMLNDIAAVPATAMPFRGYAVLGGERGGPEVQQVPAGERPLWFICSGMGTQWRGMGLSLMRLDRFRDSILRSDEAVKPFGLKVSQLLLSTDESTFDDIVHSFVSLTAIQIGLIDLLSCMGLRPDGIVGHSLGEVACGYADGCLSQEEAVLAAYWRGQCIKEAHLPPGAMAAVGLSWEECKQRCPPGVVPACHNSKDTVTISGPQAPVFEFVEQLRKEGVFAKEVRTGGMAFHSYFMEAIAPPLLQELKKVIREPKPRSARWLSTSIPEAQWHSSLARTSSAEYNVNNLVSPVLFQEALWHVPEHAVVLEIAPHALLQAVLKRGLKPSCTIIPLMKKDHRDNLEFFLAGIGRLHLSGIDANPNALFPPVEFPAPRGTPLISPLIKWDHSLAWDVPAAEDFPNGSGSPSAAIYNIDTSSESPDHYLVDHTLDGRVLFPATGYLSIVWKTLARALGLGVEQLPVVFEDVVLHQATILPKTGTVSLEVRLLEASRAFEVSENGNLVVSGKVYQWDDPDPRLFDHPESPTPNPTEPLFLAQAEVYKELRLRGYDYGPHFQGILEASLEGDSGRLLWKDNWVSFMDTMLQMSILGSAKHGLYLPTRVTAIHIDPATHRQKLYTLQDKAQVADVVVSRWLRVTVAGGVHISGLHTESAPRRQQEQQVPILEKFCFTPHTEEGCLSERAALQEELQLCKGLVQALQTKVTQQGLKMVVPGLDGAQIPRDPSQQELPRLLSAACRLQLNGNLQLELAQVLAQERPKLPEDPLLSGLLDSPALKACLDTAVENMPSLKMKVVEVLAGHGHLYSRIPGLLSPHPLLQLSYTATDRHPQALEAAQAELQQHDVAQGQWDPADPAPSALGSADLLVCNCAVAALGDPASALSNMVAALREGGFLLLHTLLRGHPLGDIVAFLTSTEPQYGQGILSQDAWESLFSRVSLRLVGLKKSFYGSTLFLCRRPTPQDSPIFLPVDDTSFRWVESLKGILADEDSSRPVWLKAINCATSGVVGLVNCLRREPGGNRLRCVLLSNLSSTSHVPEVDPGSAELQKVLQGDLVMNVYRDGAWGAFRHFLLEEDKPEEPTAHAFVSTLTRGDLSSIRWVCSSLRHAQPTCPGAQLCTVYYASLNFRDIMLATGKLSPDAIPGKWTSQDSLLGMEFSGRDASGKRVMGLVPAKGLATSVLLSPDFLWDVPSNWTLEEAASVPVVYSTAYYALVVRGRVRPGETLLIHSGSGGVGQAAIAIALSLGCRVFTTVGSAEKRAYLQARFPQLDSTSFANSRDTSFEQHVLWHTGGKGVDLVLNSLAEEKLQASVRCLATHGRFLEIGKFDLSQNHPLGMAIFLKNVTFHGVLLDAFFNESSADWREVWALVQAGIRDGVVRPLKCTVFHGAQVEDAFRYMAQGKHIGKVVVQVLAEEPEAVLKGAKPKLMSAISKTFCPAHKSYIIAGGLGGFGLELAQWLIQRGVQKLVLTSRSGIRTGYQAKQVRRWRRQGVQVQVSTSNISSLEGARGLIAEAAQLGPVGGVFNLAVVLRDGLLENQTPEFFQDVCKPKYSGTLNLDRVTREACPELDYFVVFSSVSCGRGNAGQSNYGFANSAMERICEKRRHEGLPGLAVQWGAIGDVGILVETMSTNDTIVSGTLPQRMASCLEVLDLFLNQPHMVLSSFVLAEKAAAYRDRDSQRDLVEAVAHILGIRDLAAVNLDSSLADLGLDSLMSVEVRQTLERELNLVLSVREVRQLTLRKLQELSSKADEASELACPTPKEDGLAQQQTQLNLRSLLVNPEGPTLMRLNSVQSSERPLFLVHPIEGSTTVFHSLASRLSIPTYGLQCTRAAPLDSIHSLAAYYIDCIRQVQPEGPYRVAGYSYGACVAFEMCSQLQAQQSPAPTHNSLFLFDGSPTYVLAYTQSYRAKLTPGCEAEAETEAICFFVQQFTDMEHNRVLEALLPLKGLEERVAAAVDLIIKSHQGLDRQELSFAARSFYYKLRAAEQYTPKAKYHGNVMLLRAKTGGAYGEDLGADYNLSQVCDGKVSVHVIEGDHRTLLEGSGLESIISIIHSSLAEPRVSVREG

SMILES: O=C(c1ccc(-c2ccccc2)cc1)N1CCN(C(=O)C2(O)CC2)CC1
- remaining at 0.5 h [1]: 95%
- IC50 (Fatty acid synthase [2]): 350 nM

SMILES: O=C(c1ccc(-c2ccc(F)cc2Cl)cc1)N1CCN(C(=O)C2(O)CC2)CC1
- remaining at 0.5 h [1]: 69%
- IC50 (Fatty acid synthase [2]): 310 nM
- IC50 (Fatty acid synthase [3]): 4960 nM
- solubility kinetic [4]: 67 µM (≈ 27 µg/mL)

SMILES: Cn1ncc2ccc(-c3ccc(C(=O)N4CCN(C(=O)C5(O)CC5)CC4)cc3)cc21
- remaining at 0.5 h [1]: 89%
- IC50 (Fatty acid synthase [2]): 26 nM
- IC50 (PC-3): 12 nM
- solubility kinetic [4]: 79 µM (≈ 32 µg/mL)
- remaining at 1 h [5]: 77%
- remaining at 1 h [6]: 75%
- AUC [7]: 9.8 µM·h

SMILES: O=C(c1ccc(-c2ccc(Cl)cc2F)cc1)N1CCN(C(=O)C2(O)CC2)CC1
- remaining at 0.5 h [1]: 92%
- IC50 (Fatty acid synthase [2]): 110 nM
- IC50 (PC-3): 146 nM
- IC50 (Fatty acid synthase [3]): 336 nM
- solubility kinetic [4]: 33 µM (≈ 13.3 µg/mL)
- remaining at 1 h [5]: 84%
- remaining at 1 h [6]: 70%
- AUC [7]: 47.6 µM·h

SMILES: O=C(c1ccc(-c2ccc3ocnc3c2)cc1)N1CCN(C(=O)C2(O)CC2)CC1
- remaining at 0.5 h [1]: 60%
- IC50 (Fatty acid synthase [2]): 142 nM
- IC50 (PC-3): 142 nM
- IC50 (Fatty acid synthase [3]): 257 nM
- solubility kinetic [4]: 92 µM (≈ 36 µg/mL)

SMILES: O=C(c1ccc(-c2ccccc2)cc1)N1CCN(C(=O)C2CCCC2)CC1
- IC50 (Fatty acid synthase [2]): > 50000 nM

SMILES: O=C(c1ccc(-c2cnc3ccccc3c2)cc1)N1CCN(C(=O)C2(O)CC2)CC1
- remaining at 0.5 h [1]: 86%
- IC50 (Fatty acid synthase [2]): 10 nM
- IC50 (Fatty acid synthase [3]): 12 nM
- solubility kinetic [4]: 82 µM (≈ 32.9 µg/mL)

SMILES: O=C(c1ccc(-c2nc3cc(F)ccc3o2)cc1)N1CCN(C(=O)C2(O)CC2)CC1
- remaining at 0.5 h [1]: 93%
- IC50 (Fatty acid synthase [2]): 192 nM
- IC50 (PC-3): 52 nM
- IC50 (Fatty acid synthase [3]): 61 nM
- solubility kinetic [4]: 30 µM (≈ 12.3 µg/mL)
- Activity [8]: Toxic

SMILES: O=C(c1ccc(-c2ccccc2)cc1)N1CCN(C(=O)C2(O)CCCC2)CC1
- IC50 (Fatty acid synthase [2]): > 50000 nM

SMILES: COc1ccc(-c2ccc(C(=O)N3CCN(C(=O)C4(O)CC4)CC3)cc2)c(Cl)c1
- IC50 (Fatty acid synthase [2]): 3100 nM

SMILES: Cn1c(-c2ccc(C(=O)N3CCN(C(=O)C4(O)CC4)CC3)cc2)cc2ccccc21
- remaining at 0.5 h [1]: 83%
- IC50 (Fatty acid synthase [2]): 33 nM
- IC50 (PC-3): 25 nM
- IC50 (Fatty acid synthase [3]): 70 nM
- solubility kinetic [4]: 0.3 µM (≈ 0.121 µg/mL)

SMILES: O=C(c1ccc(-c2nc3ccccc3s2)cc1)N1CCN(C(=O)C2(O)CC2)CC1
- remaining at 0.5 h [1]: 84%
- IC50 (Fatty acid synthase [2]): 57 nM
- IC50 (PC-3): 214 nM
- IC50 (Fatty acid synthase [3]): 67 nM
- solubility kinetic [4]: 18 µM (≈ 7.33 µg/mL)

SMILES: O=C(c1ccc(-c2nc3ccc(F)cc3o2)cc1)N1CCN(C(=O)C2(O)CC2)CC1
- remaining at 0.5 h [1]: 100%
- IC50 (Fatty acid synthase [2]): 213 nM
- IC50 (PC-3): 47 nM
- IC50 (Fatty acid synthase [3]): 90 nM
- solubility kinetic [4]: 39 µM (≈ 16 µg/mL)
- IC50 (MV4-11 [9]): 26 nM
- Tmax [10]: 2 h
- Cmax [11]: 8.4 µM
- AUC(0-t) at 8 h [12]: 46 µM·h
- bioavailability [13]: 95%
- Tmax [14]: 3 h
- Cmax [15]: 33 µM
- AUC(0-t) at 24 h [16]: 440 µM·h
- bioavailability [17]: 84%
- inhibition (Mus musculus): Dose-dependent effect
- inhibition in vivo at 25 mg/kg (MV4-11 [18]): 32%
- inhibition in vivo at 50 mg/kg (MV4-11 [19]): 50%
- remaining at 1 h [5]: 97%
- remaining at 1 h [6]: 83%
- AUC [7]: 46 µM·h
- Activity [8]: Non-Toxic

SMILES: O=C(c1ccc(-c2ccccc2)cc1)N1CCN(C(=O)C2CCCO2)CC1 (racemic)
- IC50 (Fatty acid synthase [2]): 1140 nM
- IC50 [20]: 1800 nM
- IC50 [21]: > 50 µM
- IC50 [22]: > 50 µM
- IC50 [23]: > 50 µM
